ChEMBL document CHEMBL5316292 (J Med Chem, 2023)
Calls of active or inactive are those of the source. The rule behind the calls is not given here.

How the values were obtained:
VCaP [1] = experiment: Downregulation of BRD4 mRNA levels in human VCaP cells at 25 to 2500 nM incubated for 24 hrs by qRT-PCR analysis; type: functional, cell-based; settings: dose 25-2500 nM
Procedure, shortened: (§1)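 VCaP cells grown to 50% confluence, then treated with compound or DMSO (Methods state 16 h, legend states 24 h). Total RNA isolated, cDNA made from 1 µg RNA, SYBR Green qPCR run in triplicate. Expression by ΔΔCt, normalised to GAPDH. Three independent experiments, SEM.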

[2] = biological target: T1, Bromodomain-containing protein 3 (Homo sapiens, UniProt Q15059); experiment: Binding affinity to 6His-tagged BRD3-BD2 (unknown origin) by MST assay
Procedure, shortened: (§2)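 His6-tagged BD (80 nM) after size-exclusion, labelled 1:1 with 10 nM Red-tris-NTA in PBST (0.05% Tween-20) for 30 min at room temperature, then centrifuged. Mixed with an equal volume of serially diluted compound. Thermophoresis read at 40% LED/MST power. Triplicate data curve-fitted, error as SEM.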
Target sequence in this assay (Q15059 whole entry): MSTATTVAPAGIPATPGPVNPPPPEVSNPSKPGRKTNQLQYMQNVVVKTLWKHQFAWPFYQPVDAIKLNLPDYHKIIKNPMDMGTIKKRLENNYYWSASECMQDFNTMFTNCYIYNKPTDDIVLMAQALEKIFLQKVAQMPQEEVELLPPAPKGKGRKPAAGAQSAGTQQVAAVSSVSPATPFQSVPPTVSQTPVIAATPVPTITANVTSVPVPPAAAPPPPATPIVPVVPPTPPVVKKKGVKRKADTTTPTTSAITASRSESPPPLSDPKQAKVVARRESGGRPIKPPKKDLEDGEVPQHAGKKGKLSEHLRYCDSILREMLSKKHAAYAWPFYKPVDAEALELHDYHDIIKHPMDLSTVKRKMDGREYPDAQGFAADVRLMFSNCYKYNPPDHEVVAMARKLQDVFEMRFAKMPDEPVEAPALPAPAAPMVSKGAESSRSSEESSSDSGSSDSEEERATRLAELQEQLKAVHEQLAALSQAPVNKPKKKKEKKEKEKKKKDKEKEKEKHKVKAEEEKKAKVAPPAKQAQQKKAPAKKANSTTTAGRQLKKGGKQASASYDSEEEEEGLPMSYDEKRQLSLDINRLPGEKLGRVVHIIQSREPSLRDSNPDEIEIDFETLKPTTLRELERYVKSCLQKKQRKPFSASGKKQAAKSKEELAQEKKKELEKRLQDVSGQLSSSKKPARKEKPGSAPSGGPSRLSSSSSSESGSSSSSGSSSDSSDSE

[3] = biological target: T2, Bromodomain-containing protein 2 (Homo sapiens, UniProt P25440); experiment: Induction of BRD2 degradation in human MDA-MB-231 cells incubated for 16 hrs by immunoblotting analysis; type: cell-based
Procedure, shortened: (§3)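 MDA-MB-231 or PC-3 cells at 50% confluence in DMEM/10% FBS/pen-strep, treated 16 h with doses falling tenfold from 10 µM to 1 nM. RIPA lysates immunoblotted for BRD2, BRD3 and BRD4 with GAPDH as control. DC50 derived from band densitometry. SEM, n = 2.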

[4] = biological target: T1, Bromodomain-containing protein 3; experiment: Binding affinity to human partial length BRD3 BD1 (P24 to E144 residues) expressed in bacterial expression system assessed as change in melting temperature at 50 uM at 20 to 85 degreeC by SYPRO orange staining based thermal shift assay
Procedure, shortened: (§4)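 DSF thermal shift. 10 µM BD in 50 mM HEPES, 500 mM NaCl pH 7.5, with 50 µM compound or DMSO-matched control and 1:1000 Sypro Orange (ex 465/em 590 nm). Ramp 20–85 °C at 0.03 °C/s. Tm taken as the midpoint between fluorescence max and min. At least three independent experiments, SEM in °C.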
Target sequence in this assay (Q15059 2-726 limits assumed): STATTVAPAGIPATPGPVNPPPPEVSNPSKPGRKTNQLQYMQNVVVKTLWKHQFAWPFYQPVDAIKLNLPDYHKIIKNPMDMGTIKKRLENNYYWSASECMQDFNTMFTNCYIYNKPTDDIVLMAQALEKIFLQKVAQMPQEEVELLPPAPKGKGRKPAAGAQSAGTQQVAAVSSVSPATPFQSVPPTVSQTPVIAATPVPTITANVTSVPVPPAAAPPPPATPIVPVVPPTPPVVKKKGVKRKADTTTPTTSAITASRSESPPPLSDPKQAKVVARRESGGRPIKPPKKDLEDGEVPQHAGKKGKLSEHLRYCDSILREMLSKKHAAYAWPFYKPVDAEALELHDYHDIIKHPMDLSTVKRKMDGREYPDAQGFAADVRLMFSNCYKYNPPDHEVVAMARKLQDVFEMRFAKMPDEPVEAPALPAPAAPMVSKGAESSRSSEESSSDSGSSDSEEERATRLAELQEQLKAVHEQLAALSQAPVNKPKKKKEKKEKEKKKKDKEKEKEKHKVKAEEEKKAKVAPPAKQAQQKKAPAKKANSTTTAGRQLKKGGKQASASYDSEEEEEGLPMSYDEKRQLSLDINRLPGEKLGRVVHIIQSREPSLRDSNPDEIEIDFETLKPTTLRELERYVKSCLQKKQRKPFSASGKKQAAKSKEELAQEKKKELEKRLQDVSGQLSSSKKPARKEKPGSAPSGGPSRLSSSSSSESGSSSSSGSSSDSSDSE

[5] = biological target: T3, Bromodomain testis-specific protein (Homo sapiens, UniProt Q58F21); experiment: Binding affinity to human partial length BRDT BD2 (K250 to E382 residues) expressed in bacterial expression system using H4K5acIC8acK12acK16ac-biotinylated peptide as substrate preincubated for 30 mins followed by substrate addition by AlphaScreen assay
Procedure, shortened: (§5)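 AlphaScreen. Biotinylated H4K5acK8acK12acK16ac peptide added at equal concentration to protein for 30 min. Donor and acceptor beads (25 µg/mL each) added, ≥1 h in the dark. Triplicate, curve-fitted, SEM.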

[6] = biological target: T4, Bromodomain-containing protein 4 (Homo sapiens, UniProt O60885); experiment: Induction of BRD4 degradation in human PC-3 cells incubated for 16 hrs by immunoblotting analysis; type: cell-based; procedure, shortened: as §3
[7] = biological target: T2, Bromodomain-containing protein 2; experiment: Binding affinity to human partial length BRD2 BD2 (E348to D455 residues) expressed in bacterial expression system using H4K5acIC8acK12acK16ac-biotinylated peptide as substrate preincubated for 30 mins followed by substrate addition by AlphaScreen assay; procedure, shortened: as §5
[8] = biological target: T1, Bromodomain-containing protein 3; experiment: Induction of BRD3 degradation in human MDA-MB-231 cells at 10 uM incubated for 8 hrs in presence of MG132 by immunoblotting analysis; type: cell-based
Target sequence in this assay (Q15059 2-726 limits assumed): as above

VCaP [9] = experiment: Downregulation of ERG gene levels in human VCaP cells incubated for 24 hrs by qRT-PCR analysis; type: functional, cell-based; settings: dose 25-2500 nM; procedure, shortened: as §1
[10] = Induction of degradation in human PC-3 cells incubated for 16 hrs by immunoblotting analysis
[11] = biological target: T3, Bromodomain testis-specific protein; experiment: Binding affinity to human partial length BRDT BD1 (N21 to E137 residues) expressed in bacterial expression system assessed as change in melting temperature at 50 uM at 20 to 85 degreeC by SYPRO orange staining based thermal shift assay; procedure, shortened: as §4
[12] = biological target: T4, Bromodomain-containing protein 4; settings: dose 50.0 µM
[13] = biological target: T1, Bromodomain-containing protein 3; experiment: Binding affinity to 6His-tagged BRD3-BD1 (unknown origin) by MST assay; procedure, shortened: as §2
Target sequence in this assay (Q15059 whole entry): as the sequence (Q15059 whole entry) above

[14] = Cytotoxicity against HFF cells assessed as reduction in cell viability measured after 72 hrs by MTS assay; type: toxicity, cell-based; settings: human
Procedure, shortened: (§6)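 MTS viability assay run in triplicate wells. Serial dilutions in DMSO were given, with DMSO as negative control and doxorubicin as positive control, and incubated 72 h. MTS reagent was added for 2 h and absorbance read at 490 nm. % cytotoxicity = (A_medium − A_treatment)/A_medium × 100. EC50 ± SD was taken from dose-response curves of at least three independent experiments.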

[15] = biological target: T4, Bromodomain-containing protein 4; experiment: Induction of BRD4 degradation in human MDA-MB-231 cells at 10 uM incubated for 8 hrs in presence of MG132 by immunoblotting analysis; type: cell-based
[16] = biological target: T1, Bromodomain-containing protein 3; experiment: Induction of BRD3 degradation in human MDA-MB-231 cells at 10 uM by immunoblotting analysis; type: cell-based; settings: time 8.0 hrs
Target sequence in this assay (Q15059 2-726 limits assumed): as the sequence (Q15059 2-726 limits assumed) above

PC-3 = experiment: Antiproliferative activity against androgen-insensitive human PC-3 cells assessed as reduction in cell viability measured after 72 hrs by MTS assay; type: functional, cell-based; settings: PC-3, 72 h; procedure, shortened: as §6
MDA-MB-231 = experiment: Effect on BET mRNA levels in human MDA-MB-231 cells at 0.025 to 2.5 uM incubated for 24 hrs by qRT-PCR analysis; type: functional, cell-based; settings: dose 0.025-2.5 µM
Procedure, shortened: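 MDA-MB-231 cells treated for 24 h at doses rising tenfold from 25 nM to 2.5 µM. Gene expression measured by qRT-PCR. SEM, n = 3.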

[17] = biological target: T3, Bromodomain testis-specific protein; experiment: Binding affinity to human partial length BRDT BD2 (K250 to E382 residues) expressed in bacterial expression system assessed as change in melting temperature at 50 uM at 20 to 85 degreeC by SYPRO orange staining based thermal shift assay; procedure, shortened: as §4
[18] = biological target: T2, Bromodomain-containing protein 2; experiment: Binding affinity to human partial length BRD2 BD1 (K71 to N194 residues) expressed in bacterial expression system using H4K5acIC8acK12acK16ac-biotinylated peptide as substrate preincubated for 30 mins followed by substrate addition by AlphaScreen assay; procedure, shortened: as §5
LNCaP = experiment: Antiproliferative activity against androgen-sensitive human LNCaP cells assessed as reduction in cell viability measured after 72 hrs by MTS assay; type: functional, cell-based; procedure, shortened: as §6
VCaP [19] = experiment: Antiproliferative activity against AR-positive human VCaP cells assessed as reduction in cell viability measured after 72 hrs by MTS assay; type: functional, cell-based
Procedure, shortened: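 VCaP cells in 96-well plates, compound serially diluted in DMSO and run in triplicate wells for 72 h. MTS reagent added for 2 h, absorbance read at 490 nm. % cytotoxicity = (A_medium − A_treatment)/A_medium × 100. EC50 and SD taken from dose-response curves, at least three independent experiments.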

T2 sequence (P25440 whole entry): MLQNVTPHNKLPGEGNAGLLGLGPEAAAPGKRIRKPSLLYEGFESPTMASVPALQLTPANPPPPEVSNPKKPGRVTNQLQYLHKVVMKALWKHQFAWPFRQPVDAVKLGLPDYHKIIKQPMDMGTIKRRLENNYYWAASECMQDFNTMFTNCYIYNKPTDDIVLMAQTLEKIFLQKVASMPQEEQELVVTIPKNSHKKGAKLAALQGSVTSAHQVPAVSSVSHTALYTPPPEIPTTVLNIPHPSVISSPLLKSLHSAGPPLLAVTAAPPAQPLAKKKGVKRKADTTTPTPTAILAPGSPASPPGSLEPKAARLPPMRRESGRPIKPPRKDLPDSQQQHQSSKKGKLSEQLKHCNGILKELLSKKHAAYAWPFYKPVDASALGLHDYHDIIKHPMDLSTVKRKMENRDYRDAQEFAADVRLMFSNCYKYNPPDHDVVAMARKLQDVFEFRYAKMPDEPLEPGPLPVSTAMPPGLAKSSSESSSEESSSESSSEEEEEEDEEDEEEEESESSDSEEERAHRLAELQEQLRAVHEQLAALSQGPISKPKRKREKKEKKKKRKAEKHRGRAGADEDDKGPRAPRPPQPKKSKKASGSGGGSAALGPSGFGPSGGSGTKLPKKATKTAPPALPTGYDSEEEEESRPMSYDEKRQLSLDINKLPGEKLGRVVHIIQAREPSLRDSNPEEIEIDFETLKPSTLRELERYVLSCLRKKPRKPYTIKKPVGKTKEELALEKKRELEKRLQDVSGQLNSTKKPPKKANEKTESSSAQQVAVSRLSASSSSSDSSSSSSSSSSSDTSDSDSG

CC(=O)OC[C@]12CC[C@H]3[C@@H](C[C@H]4O[C@]45CC=CC(=O)[C@]35C)[C@]1(O)CC[C@@]2(O)[C@@](C)(O)[C@H]1CC(C)=C(C)C(=O)O1
Activity (VCaP [1]): inactive
Kd [2]: 149 nM
DC50 [3]: > 10000 nM
ΔTm [4]: 12.5 °C
IC50 [5]: 119 nM
Activity [6]: Dose-Dependent Effect
DC50 [6]: 56.7 nM
IC50 [7]: 244 nM
Activity [8]: inactive
Activity (VCaP [9]): Dose-Dependent Effect
Activity [10]: Dose-Dependent Effect
ΔTm [11]: 9.57 °C
ΔTm [12]: 7.33 °C
Kd [13]: 14.1 nM
EC50 at 72 h [14]: > 2000 nM
Activity [15]: inactive
Activity [16]: Active
EC50 (PC-3): 63 nM
Activity (MDA-MB-231): inactive
ΔTm [17]: 7.58 °C
IC50 [18]: 103 nM
EC50 (LNCaP): 21.6 nM
EC50 (VCaP [19]): 30.5 nM
